Assays:
[1] = Concentration required to inhibit the growth of human Ovarian OVCAR cells; type: functional
Method in brief: (§1)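 NCI screen of about 55 human cancer cell lines; GI50 per cell line over a test range of 10⁻⁸ to 10⁻⁴ M. Mean graph midpoint is the average GI50 across all lines tested, with values outside the range set to 10⁻⁸ or 10⁻⁴ M.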

[2] = Concentration required to inhibit the growth of human Prostate DU-145 cells; type: functional; method in brief: as §1
[3] = Concentration required to inhibit the growth of human Melanoma UACC-62 cells; type: functional; method in brief: as §1
[4] = Concentration required to inhibit the growth of human Breast MDA-MB-435 cells; type: functional; method in brief: as §1
[5] = Concentration required to inhibit the growth of human Colon […] cells; type: functional; method in brief: as §1
[6] = Concentration required to inhibit the growth of human CNSSF-539 cells; type: functional; method in brief: as §1
[7] = Concentration required to inhibit the growth of human Lung HOP-62 cells; type: functional; method in brief: as §1
[8] = Concentration required to inhibit the growth of human Renal SN12C cells; type: functional; method in brief: as §1
[9] = biological target: T1, DNA topoisomerase 1 (Homo sapiens) (UniProt P11387); test: Topoisomerase-I mediated DNA Cleavage activity at 30 degree C for 30 min relative to NSC 314622; Range = 25-75%
T1 sequence (whole entry): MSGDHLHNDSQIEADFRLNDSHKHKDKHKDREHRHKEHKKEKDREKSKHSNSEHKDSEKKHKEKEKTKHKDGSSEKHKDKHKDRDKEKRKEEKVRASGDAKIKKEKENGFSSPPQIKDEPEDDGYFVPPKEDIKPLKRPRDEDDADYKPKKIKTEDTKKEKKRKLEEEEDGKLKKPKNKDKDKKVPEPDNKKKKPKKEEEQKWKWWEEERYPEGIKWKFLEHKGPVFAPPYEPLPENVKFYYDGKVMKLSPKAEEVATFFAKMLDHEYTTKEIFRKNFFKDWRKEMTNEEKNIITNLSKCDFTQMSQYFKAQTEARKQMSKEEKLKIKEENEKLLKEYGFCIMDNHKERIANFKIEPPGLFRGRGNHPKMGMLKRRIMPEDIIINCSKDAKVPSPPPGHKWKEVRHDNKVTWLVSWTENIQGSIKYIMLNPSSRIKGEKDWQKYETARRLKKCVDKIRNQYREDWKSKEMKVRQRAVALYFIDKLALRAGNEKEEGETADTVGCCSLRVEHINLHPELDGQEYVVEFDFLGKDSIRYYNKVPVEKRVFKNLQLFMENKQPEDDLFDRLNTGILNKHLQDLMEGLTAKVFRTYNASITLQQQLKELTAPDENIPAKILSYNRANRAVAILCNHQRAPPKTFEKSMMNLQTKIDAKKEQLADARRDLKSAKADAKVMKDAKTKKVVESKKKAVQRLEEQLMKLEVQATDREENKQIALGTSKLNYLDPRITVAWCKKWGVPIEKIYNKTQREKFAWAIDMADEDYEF

[10] = biological target: T1, DNA topoisomerase 1 (Homo sapiens); test: Topoisomerase-I mediated DNA Cleavage activity at 30 degree C for 30 min relative to NSC 314622; Range = 75-175%
[11] = Concentration required to inhibit the growth of human prostate DU-145 cells; type: functional; method in brief: as §1
[12] = Concentration required to inhibit the growth of human OvarianOVCAR cells; type: functional; method in brief: as §1
[13] = Concentration required to inhibit the growth of human ProstateDU-145 cells; type: functional; conditions: DU-145; method in brief: as §1
[14] = Concentration required to inhibit the growth of human LungHOP-62 cells; type: functional
Method in brief: (§2)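 Assayed in the National Cancer Institute screen, a panel of approximately 55 human cancer cell lines. Compounds were tested over a concentration range of 10⁻⁸ to 10⁻⁴ molar, and growth inhibition was expressed as GI₅₀ for each cell line.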

[15] = Concentration required to inhibit the growth of human ColonHCT-11 cells; type: functional; method in brief: as §2

Structure (SMILES) | Cleavage [9] | Cleavage [10] | GI50 [1] | GI50 [2] | GI50 [3] | GI50 [4] | GI50 [5] | GI50 [6] | GI50 [7] | GI50 [8] | GI50 [11] | GI50 [12] | GI50 [13] | GI50 [14] | GI50 [15]
COc1cc2c(cc1OC)-c1ncc3c(OC)ccc(OC)c3c1C2 |  |  | 15.4 µM | 28.1 µM | 18 µM | 23.4 µM | 17.8 µM | 14 µM | 21.4 µM | 14.8 µM |  |  |  |  | 
COc1cc2c(cc1OC)-c1ncc3c(OC)c(OC)c(OC)cc3c1C2 | 75% |  | 0.529 µM |  | 3.84 µM |  | 8.81 µM |  | 16 µM |  |  |  |  |  | 
COc1cc2c(c(OC)c1OC)-c1ncc3c(OC)c(OC)c(OC)cc3c1C2 | 75% |  | 21.5 µM | 29.6 µM | 21.1 µM | 23 µM | 27.8 µM |  | 28.5 µM | 20.3 µM |  |  |  |  | 
COc1cc2c(c(OC)c1OC)-c1ncc3cc(OC)c(OC)c(OC)c3c1C2 |  |  |  | 26.6 µM | 17.4 µM | 20.8 µM | 33.5 µM |  | 35.4 µM | 17.6 µM |  | 19.1 µM |  |  | 
COc1cc2c(cc1OC)-c1ncc3cc(OC)c(OC)c(OC)c3c1C2 |  |  | 15.9 µM | 21.7 µM | 7.42 µM | 16.2 µM | 31.8 µM | 14 µM | 34.8 µM | 14.4 µM |  |  |  |  | 
COc1cc2c(c(OC)c1OC)-c1ncc3cc4c(cc3c1C2)OCO4 |  |  | 15.5 µM | 23.2 µM | 19.3 µM | 13.2 µM | 18.8 µM |  | 21.7 µM | 13.4 µM |  |  |  |  | 
CC[C@@]1(O)C(=O)OCc2c1cc1n(c2=O)Cc2cc3ccccc3nc2-1 [CAMPTOTHECIN] |  |  |  |  |  |  |  | 0.01 µM |  |  |  | 0.22 µM |  | 0.01 µM | 0.03 µM
c1c2c(cc3c1OCO3)-c1ncc3cc4c(cc3c1C2)OCO4 | 75% |  | 0.0232 µM |  | 0.19 µM | < 0.01 µM | 0.283 µM | 0.598 µM | 0.227 µM | 0.0414 µM |  |  |  |  | 

Further lines, with some results ahead:

Cleavage [9] | Cleavage [10] | Structure (SMILES) | GI50 [1] | GI50 [2] | GI50 [3] | GI50 [4] | GI50 [5] | GI50 [6] | GI50 [7] | GI50 [8] | GI50 [11] | GI50 [12] | GI50 [13] | GI50 [14] | GI50 [15]
75% |  | COc1cc2c3c(n(C)c(=O)c2cc1OC)-c1cc2c(cc1C3=O)OCO2 | 73 µM | 37 µM | 4.2 µM | 96 µM | 35 µM |  | 1.3 µM | 68 µM |  |  |  |  | 
 | 175% | COc1cc2c(cc1OC)-c1ncc3cc4c(cc3c1C2)OCO4 | 61.2 µM | 25.3 µM | > 100 µM | 63.4 µM | 11.1 µM | 23.4 µM |  | > 100 µM |  |  |  |  | 
75% |  | COc1cc2c3c(ncc2c(OC)c1OC)-c1cc2c(cc1C3)OCO2 |  |  |  | > 100 µM | 22.1 µM |  |  |  | 26.9 µM |  |  |  | 
75% |  | COc1cc2cnc3c(c2c(OC)c1OC)Cc1cc2c(cc1-3)OCO2 | 0.403 µM |  | 0.439 µM | 0.178 µM | 0.0694 µM | 0.869 µM | 0.234 µM | 0.602 µM |  |  | > 100 µM |  | 
 | 175% | COc1cc2cnc3c(c2cc1OC)Cc1cc2c(cc1-3)OCO2 |  | 0.0281 µM | < 0.01 µM | < 0.01 µM | > 100 µM | < 0.01 µM | 0.0721 µM | > 100 µM |  |  |  |  | 
75% |  | COc1ccc(OC)c2c3c(ncc12)-c1cc2c(cc1C3)OCO2 | 26.9 µM | 48.4 µM | > 100 µM | > 100 µM | 0.249 µM |  | < 0.01 µM | > 100 µM |  |  |  |  | 
75% |  | COc1cc2c(cc1OC)-c1ncc3cc(OC)c(OC)cc3c1C2 | > 50 µM | > 50 µM | > 50 µM | > 50 µM | > 50 µM | > 50 µM |  | > 50 µM |  |  |  |  | 
